Assays:
[1] = pre-clinical study, no reference given; cited from earlier work
[2] = system: HDAC2; conditions: cited from earlier work
[3] = Plasma and urine pharmacokinetics, Cycle 1; format: in vivo, Japanese patients
Procedure, shortened: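 Oral 30 or 40 mg BIW. In Cycle 1, plasma was sampled on Days 1 and 25 from pre-dose to 72 h post-dose. Urine was collected in three 24-h intervals after the Day 1 and Day 25 doses. Parent drug and metabolites were measured by LC/MS–MS. The PK population received ≥1 Cycle 1 dose and had ≥1 measured post-dose concentration.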

## Nc1cc(F)ccc1NC(=O)c1ccc(CNC(=O)/C=C/c2cccnc2)cc1 [HBI-8000, tucidinostat]
[1]
  Effect on cardiovascular system including changes in QTc prolongation: did not induce any effect
[2]
  Inhibition of HDAC activity: selectively inhibits
[3]; 30 mg cohort
  Administered dose excreted unchanged in urine over the dosing interval, average: 25.3%
[3]; 40 mg cohort
  Administered dose excreted unchanged in urine over the dosing interval, average: 21.9%
[3]; human, plasma, oral, 40 mg, Mean t1/2, 30 and 40 mg, Days 1 and 25
  half-life: 17.1 to 21.6 h
[3]; human, plasma, po, 30 mg
  AUC(0-inf): 4000 ng·h/mL
[3]; human, plasma, po, 40 mg
  AUC(0-inf): 7160 ng·h/mL
[3]; human, plasma, po, 40 mg, Median tmax, single and repeat oral administration, 30 and 40 mg
  Tmax: 2.42 to 5 h

— article PMC9486889 (Japanese Journal of Clinical Oncology, 2022)
